# Assay outcomes from PubChem BioAssay.
# An excerpt weighted towards active compounds, which were near 1.9% of everything screened.
# Tn6 DDE FP = inhibitors of Tn6 peptide binding to fibrin DD(E), primary screen, biochemical, fluorescence polarization, human fibrin, Tn6 probe. Fibrinogen beta chain (Homo sapiens), P02675. Fibrin DD(E) TRITC-Tn6 fluorescence polarization displacement. inhibition, % at 8.3 µM. 370,000 compounds, 0.21% hits;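 active = inhibition above a per-campaign cutoff: mean of compounds within control limits plus 3 SD, cut at about 15% in these data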;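 note: 0% = median of all compound wells on the plate and 100% = blocking peptide control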
# Target sequence (P02675 whole entry, looked up): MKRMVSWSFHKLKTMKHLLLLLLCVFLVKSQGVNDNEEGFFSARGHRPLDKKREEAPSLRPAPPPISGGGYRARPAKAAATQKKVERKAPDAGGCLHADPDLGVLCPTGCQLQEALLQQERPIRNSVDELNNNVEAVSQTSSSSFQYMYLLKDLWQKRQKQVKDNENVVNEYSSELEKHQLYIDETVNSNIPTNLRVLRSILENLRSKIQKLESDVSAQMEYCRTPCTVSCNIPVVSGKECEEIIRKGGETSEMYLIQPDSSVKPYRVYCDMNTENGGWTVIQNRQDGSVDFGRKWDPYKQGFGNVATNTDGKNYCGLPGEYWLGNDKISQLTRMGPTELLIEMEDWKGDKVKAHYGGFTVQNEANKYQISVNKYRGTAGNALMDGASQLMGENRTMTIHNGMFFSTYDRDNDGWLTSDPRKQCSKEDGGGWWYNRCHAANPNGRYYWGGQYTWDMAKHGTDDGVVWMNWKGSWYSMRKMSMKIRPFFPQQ
# TDP2 absorb = human TDP2 enzyme inhibitors, primary screen, biochemical, epi absorbance, recombinant enzyme. Tyrosyl-DNA phosphodiesterase 2 (Homo sapiens), O95551. T5PNP hydrolysis, p-nitrophenol absorbance 415 nm. inhibition, % at 12.8 µM. 370,000 compounds, 0.34% hits;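 active = inhibition above the mean of all tested compounds plus 3 SD, set per campaign, cut at about 25% in these data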;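 note: 0% = DMSO with enzyme and 100% = buffer with substrate but no TDP2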
#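 Incubation: 2 h at 37 °C; Test system: recombinant human TDP2; Quantity: enzyme 120 nM; Read-out basis: percent inhibition; Medium: 50 mM Tris-HCl pH 7.5 with Mg2+, KCl, DTT, BSA; Repeats: single replicate; Compound: 12.8 µM single point, 1% DMSO; Signal: epi absorbance; Reagent: 5 mM T5PNP chromogenic substrate; Benchmarks: no-enzyme high, DMSO-plus-enzyme low.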
# LEDGF integ inh = blockers of LEDGF/p75-dependent integrase strand transfer – biochemical, TR-FRET, high throughput, primary screen; HIV-1 integrase (with human LEDGF/p75); TR-FRET IN-LEDGF/p75 DNA integration, Eu/Cy5; inhibition, % at 3.7 µM; 370,000 compounds, 0.64% hits; AID 743269, 2014;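 active = inhibition above the screen-wide mean plus 3 SD, cut at about 13% in these data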;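 note: signal is the Cy5 over europium emission ratio at 671 and 618 nm; 0% = plate median of compound wells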
# DDE Tn7 FP inh = inhibitors of Tn7 peptide binding to fibrin DD(E), primary screen, biochemical, fluorescence polarization, human fibrin, Tn7 probe | FP displacement of FITC-Tn7 peptide from fibrin DD(E); 0% = median of compound wells per plate | inhibition, % at 8.3 µM | 370,000 compounds, 0.13% hits;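 active = inhibition above the mean of compounds falling within the control limits plus 3 SD of them, cut at about 14% in these data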;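 note: 0% = plate median of compound wells and 100% = 10 µM Aha-Tn7 peptide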
#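 Assay system: human fibrin DD(E) protein / Input: 2 µM fibrin DD(E) / Benchmarks: high control of 10 µM Aha-Tn7 peptide / Measured by: fluorescence polarization of the labelled Tn7 tracer / Medium: Tris buffer with calcium and detergent, pH 7.8 / Timing: 10 min compound pre-incubation, 3 h probe incubation at room temperature / Repeats: one replicate per compound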
# MBD2 inh = inhibitors of MBD2 binding to methylated DNA, primary screen, biochemical, TR-FRET, DNA-binding domain, human. AID 686964, 2013. MBD2 binding to methylated oligonucleotide. 370,000 compounds, 0.31% hits. inhibition, % at 4.4 µM; in the data active = inhibition above about 13%
# UHRF1 MBD2 ctr = UHRF1 methylated DNA binding inhibitors, primary screen, counter-screen for MBD2 inhibitor project, biochemical, TR-FRET, human UHRF1, single concentration; inhibition, % at 4.4 µM; UHRF1 binding to methylated oligo; 370,000 compounds, 0.75% hits; AID 687016, 2013; E3 ubiquitin-protein ligase UHRF1 (Homo sapiens), Q96T88; in the data active = inhibition above about 21%;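 note: UHRF1 SRA domain binding a hemimethylated CpG hairpin DNA probe; 0% = median of test compound wells and 100% = reference inhibitor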
# The depositor's hits bear a star.
SMILES,Tn6 DDE FP,TDP2 absorb,LEDGF integ inh,DDE Tn7 FP inh,MBD2 inh,UHRF1 MBD2 ctr
Cc1cc(C)cc(NC(=S)Nc2cccc3cnccc23)c1,0,9,-1,5,0,2
COC(=O)[C@H](C(C)C)N(CCCc1cn(Cc2ccc(C)cc2)nn1)S(=O)(=O)c1ccc(F)cc1Br,-3,5,-3,10,-5,1
COc1ccc2c(c1)c(=O)oc1cc(OCC(=O)N3CCc4ccccc4C3)ccc12,4,9,9,0,21*,39*
COC(=O)[C@@]12C[C@@H](CC(=O)NCc3cccc(C(F)(F)F)c3)C(=O)N(Cc3ccccc3)C1=CCC(C)(C)C2,-3,-8,-4,-1,3,2
CC(=O)N1CCCN(C(=O)CCn2nnc3ccccc32)CC1,-1,4,0,7,-2,91*
COc1ccccc1NS(=O)(=O)c1cccc(C(=O)N2CCCC2)c1,6,7,-8,6,1,43*
COc1cc(NC(=O)c2noc3c2CCC3)c(OC)cc1Cl,4,-4,7,-2,0,28*
Cc1c(NS(=O)(=O)c2cc(C(=O)NCC3CCCO3)cc(Cl)c2Cl)c(=O)n(-c2ccccc2)n1C (centres undefined),-2,6,-1,5,2,0
Cc1cc(NC(=O)CCCC(=O)NCc2cccs2)no1,11,11,5,1,12,25*
CC(=O)N1CCOc2cc(S(=O)(=O)NC(C)c3ccccc3)c(Cl)cc21 (centres undefined),-4,-6,1,2,-8,30*
CC(C)(C)S(=O)(=O)N1C[C@H]2C(=C(CCO)C[C@H]3C(=O)N(c4ccccc4)C(=O)[C@H]32)[C@@H]1CCO,-5,-7,6,2,10,8
CCOC(=O)C1=C(C)Nc2ccccc2N/C1=N\S(=O)(=O)c1ccc(Cl)cc1,-3,-14,2,-11,4,4
COc1ccc(C2CC(=O)C(c3cccc(F)c3)=CN2Cc2ccccc2)cc1 (centres undefined),-3,-10,3,-7,3,1
COc1cc(/C=N/NC(=O)c2nnn(-c3nonc3N)c2C(C)C)ccc1OCc1ccc(F)cc1,-2,-1,3,-2,10,21*
CC(C)C[C@@H](COCc1ccc([N+](=O)[O-])cc1)N1CCN(C(=O)c2ccc(C(F)(F)F)cc2)CCC1=O,-1,-2,-2,4,5,22*
CC(Cc1c[nH]c2ccccc12)C(=O)O (centres undefined),1,5,3,6,12,23*
CCN(CC#CCC(O)(c1ccccc1)C1CCCC1)C(C)C (centres undefined),-2,1,1,-3,-2,1
O=C(N[C@H](Cc1ccccc1)C(=O)N(CCC1=CCCCC1)CC1CC1)[C@H]1O[C@@H](n2ccc(=O)[nH]c2=O)[C@H](O)[C@@H]1O,1,2,4,-6,-5,-1
CCN(CC)c1ccc(C=Nc2ccc(C)cc2)c(O)c1,3,-11,0,0,-5,-2
CCc1ccccc1NS(=O)(=O)c1c(C(=O)N2CCCCCC2)c(C)n(C)c1C,-1,8,-2,7,2,21*
Cn1c(=O)[nH]c(=O)c2c1nc(N(CCO)Cc1ccccc1)n2CCCc1ccccc1,0,3,4,7,4,1
O=C(N=Nc1c(O)[nH]c2c(Cl)cc(Cl)cc12)c1ccccc1O,-1,4,-2,-4,1,-3
